Inconclusive results are not listed. Activity calls are given as the source filed them.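 The calls were made as follows, unless noted: active = growth inhibition above 25% in both replicates, a cutoff set 3 SD above the mean; inconclusive = above 25% in only one replicate; inactive = the rest.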

Experiment [1] in a line: S. cerevisiae growth inhibition in permissive medium (OD615), pilot counter-assay for S. cerevisiae lifespan shortening project, permissive growth control (AID 705). As to conditions: OD615, 24 h, at 10 µM, stronger effect = higher value. In outline:
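Test system: Saccharomyces cerevisiae strain carrying genetically modified DeaD replicative-lifespan system; buffer or medium: SC raffinose/galactose permissive medium; dosing: one dose 10 µM, DMSO 0.25% final; times: 24 h exposure, 30 °C; measured by: OD at 615 nm; read-out basis: growth inhibition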

The nature of experiment [2]: S. cerevisiae growth inhibition in restrictive medium, OD615, pilot screen, restrictive growth control, yeast lifespan reduction project (AID 706;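 active = growth inhibition above a set limit, 3 SD over mean compound inhibition, in both replicates, cut at about 43% in these data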;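 also: modified DeaD lifespan yeast strain shifted to restrictive glucose medium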). As to conditions: OD615, 48 h, at 10 µM, stronger effect = higher value. In outline:
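material = engineered S. cerevisiae DeaD strain | buffer or medium = glucose-based CSMM-D restrictive medium | dosing = one concentration, 10 µM final, 0.25% DMSO | schedule = 4 h pre-growth plus 48 h compound exposure, 30 °C | detection = OD615 absorbance reading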

Experiment [3] is described as follows: doxorubicin toxicity protection in MRP-1 cells – H69AR cells, CellTiter-Glo, duplicate, MRP-1 activator project, pilot screen (AID 807;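 active = viability increase at or above a cutoff of the median across tested compounds plus 3 SD, cut at about 8.5% in these data, passing the limit was not always enough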;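 also: compound pretreatment 18-22 h then 72 h combined with doxorubicin; 0% = doxorubicin alone and 100% = vehicle without doxorubicin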). As to conditions: H69AR viability with doxorubicin, CellTiter-Glo luminescence; at 10 µM; stronger effect = higher value. For orientation: Cellular ATP, detected with luciferase, serves as a proxy for viable cell number.
Experiment [4] can be described thus: viability of HCT116 without oncogenic beta-catenin – human colon tumor cells, pilot screen (AID 823;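 active = cell viability at or below a set limit in both duplicate runs, the limit being the all-compound median minus 4 SD, cut at about 23% in these data, passing the limit was not always enough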;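 also: 0% = wells killed by 20 µM Hyamine and 100% = untreated DMSO cell wells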). Particulars: HCT116 beta-catenin knockout viability, CellTiter-Glo, 60 h; at 10 µM; stronger effect = lower value.
Experiment [5] in a line: viability of PTEN-null HCT116 cells – cell-based, HCT116 clonal line, CellTiter-Glo, pilot screen (AID 824;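 active = viability at or below 27.92% in each of two runs, the all-compound median minus 4 SD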;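 also: 0% = 20 µM Hyamine control and 100% = vehicle cell control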). As to conditions: HCT116 PTEN-deleted viability, 60 h, at 10 µM, stronger effect = lower value.
The nature of experiment [6]: RAM pathway blockade in budding yeast – dse1pr::URA3 reporter, 5-FOA selection, pilot screen (AID 869;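 active = inhibition over a set limit, the all-compound mean plus 3 SD, in both replicate runs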;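 also: 0% = DMSO wells with no growth and 100% = 10 µM 1-NA-PP1 with full growth; RAM network block rescues cells from 5-FOA so hits raise OD615 growth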). As to conditions: S. cerevisiae dse1pr::URA3 5-FOA growth, OD615, 2 d, at 10 µM, stronger effect = higher value.
A short description of experiment [7]: RAM signaling pathway blockade in yeast – S. cerevisiae, Pdr1DBD-CYC8 efflux-inhibited sensitized strain, primary screen (AID 1298;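 active = RAM network inhibition above 8.4% in each of two replicates, 3 SD over the compound average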;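 also: 0% = DMSO untreated cells without growth and 100% = 10 µM 1-NA-PP1 full growth; higher means more yeast growth rescued from 5-FOA killing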). As to conditions: S. cerevisiae cbk1-as DSE1-URA3 strain, 5-FOA growth OD615, 2 d; at 50 µM; stronger effect = higher value.
Experiment [8] in a line: Coupled enzyme confirmation of inhibitors against recombinant Mtb PanC (AID 375). As to conditions: coupled enzyme assay.

Consider `COc1ccc(N2C(=O)CC(N3CC=C(c4ccccc4)CC3)C2=O)cc1` (stereo unspecified), for which the growth inhibition in experiment [1] was -17.8% (inactive); in experiment [2] it was -0.61% (inactive). Besides, the viability increase in experiment [3] is 1.66% (inactive). Moreover, the viability – broadly, a read-out of living cells in per cent, often relative to untreated cells – in experiment [4] is 101% (inactive); in experiment [5] it was 103% (inactive). Further, the inhibition (as a rule, the relative decrease from the control value, in per cent) in experiment [6] is 0.145% (inactive). Besides, the RAM network inhibition in experiment [7] was 4.45% (inactive).
For `CN(C)C(=O)Oc1ccc(-c2nnco2)cc1`, the growth inhibition in experiment [1] is 0.38% (inactive); in experiment [2] it was -1.25% (inactive). Moreover, in experiment [3], the viability increase is 1.79% (inactive). The viability is 104% (inactive) in experiment [4] and 99.7% (inactive) in experiment [5]. In addition, in experiment [6], the inhibition is 1.48% (inactive). Besides, the RAM network inhibition in experiment [7] is 0.73% (inactive).
Regarding `CC(CO)(CO)N=Cc1c(O)n(-c2cccc3ccccc23)c(=O)[nH]c1=O`, the growth inhibition is -9.27% (inactive) in experiment [1] and -18.2% (inactive) in experiment [2]. Further, the viability increase in experiment [3] is -1.01% (inactive). Moreover, the figures for the viability in experiment [4] and in experiment [5] were 95.8% (inactive) and 99% (inactive), respectively. Besides, in experiment [6], the inhibition is 0.52% (inactive). Also, in experiment [7], the RAM network inhibition was 4.06% (inactive).
`Cn1cc(C(=O)c2ccccc2)c2ccccc21`: the growth inhibition in experiment [1] is -1.98% (inactive); in experiment [2], 0.835% (inactive). The viability increase in experiment [3] was -1.92% (inactive). Besides, the figures for the viability in experiment [4] and in experiment [5] were 80.8% (inactive) and 87.1% (inactive), respectively. The inhibition in experiment [6] was 0.46% (inactive). Also, the RAM network inhibition in experiment [7] was -3.38% (inactive).
On to `CCN(c1ccc(C(O)(C(=O)OC)C(F)(F)F)cc1)S(=O)(=O)c1ccccc1` (stereo unspecified), for which the growth inhibition was -4.31% (inactive) in experiment [1] and -3.91% (inactive) in experiment [2]. The viability increase in experiment [3] was 0.9% (inactive). The viability in experiment [4] is 99.4% (inactive); in experiment [5] it was 102% (inactive). In addition, the inhibition in experiment [6] was -0.62% (inactive). In addition, the RAM network inhibition in experiment [7] is 4.74% (inactive).
Regarding `Cn1c(O)c(C=Nc2ccc(Cl)cc2)c(=O)n(C)c1=O`, the growth inhibition is -7.12% (inactive) in experiment [1] and -0.49% (inactive) in experiment [2]. Also, the viability increase in experiment [3] is -0.57% (inactive). Moreover, the viability in experiment [4] is 96.2% (inactive); in experiment [5], 93.7% (inactive). In addition, the inhibition in experiment [6] is 0.685% (inactive). In experiment [7], the RAM network inhibition was 4.04% (inactive).
Regarding `O=C1CC(N2CC=C(c3ccccc3)CC2)C(=O)N1c1ccc(F)cc1` (stereo unspecified), the figures for the growth inhibition in experiment [1] and in experiment [2] were -7.4% (inactive) and -4.17% (inactive), respectively. Also, the viability increase in experiment [3] is 3.41% (inactive). The viability is 98.8% (inactive) in experiment [4] and 97.3% (inactive) in experiment [5]. The inhibition in experiment [6] was 0.99% (inactive). Also, the RAM network inhibition in experiment [7] was 5.39% (inactive).
As for `CC12CN3CC(C)(CN(C1)C3c1ccco1)C2=O` (stereo unspecified), the growth inhibition in experiment [1] is -8.88% (inactive); in experiment [2], -8.04% (inactive). For the same compound, in experiment [3], the viability increase is -0.55% (inactive). In addition, the viability in experiment [4] is 95.6% (inactive); in experiment [5] it was 99.6% (inactive). Besides, in experiment [6], the inhibition was 2.1% (inactive). Besides, in experiment [7], the RAM network inhibition is 2.07% (inactive).
For the compound `CCOc1ccc(-n2c(CC)nc3ccccc3c2=O)cc1`, the growth inhibition was -2.47% (inactive) in experiment [1] and -8.86% (inactive) in experiment [2]. In experiment [3], the viability increase is -1.18% (inactive). The viability was 88% (inactive) in experiment [4] and 89.8% (inactive) in experiment [5]. For the same compound, the inhibition in experiment [6] was 1.81% (inactive). For the same compound, the RAM network inhibition in experiment [7] was 3.89% (inactive).
Consider `O=C(c1ccc2c(c1)OCO2)N1CCC2(CC1)OCCO2`, for which the growth inhibition in experiment [1] was -5.96% (inactive); in experiment [2], -4.21% (inactive). Further, in experiment [3], the viability increase was 1.06% (inactive). Also, the viability in experiment [4] is 102% (inactive); in experiment [5] it was 97.1% (inactive). Moreover, the inhibition in experiment [6] was 0.85% (inactive). Besides, the RAM network inhibition in experiment [7] was -1.11% (inactive).
For `COc1cc(CC2C(=O)N(C)C(=O)N(C)C2=O)ccc1OCc1ccccc1`, the figures for the growth inhibition in experiment [1] and in experiment [2] were -12.6% (inactive) and -5.52% (inactive), respectively. In addition, in experiment [3], the viability increase is 0.67% (inactive). Also, the viability in experiment [4] is 96.9% (inactive); in experiment [5] it was 95.8% (inactive). Moreover, the inhibition in experiment [6] is 0.87% (inactive). For the same compound, in experiment [7], the RAM network inhibition is 5.72% (inactive).
As for `CCCCCn1c(=O)c(C(=O)Nc2ccncc2)c(O)c2ccccc21`, the results for the growth inhibition in experiment [1] and in experiment [2] were 92.1% (active) and 100% (active), respectively. For the same compound, the viability increase in experiment [3] was -8.28% (inactive). Besides, the figures for the viability in experiment [4] and in experiment [5] were 13.2% (active) and 9.96% (active), respectively. In addition, the inhibition in experiment [6] is -0.43% [strain carries analog-sensitive mutant Cbk1 kinase] (inactive). In addition, the RAM network inhibition in experiment [7] was -1.36% (inactive).
On to `Cc1ccc2c(c1)C1CN(C)CCC1N2C(=O)c1ccco1` (stereo unspecified), for which the growth inhibition was -2.01% (inactive) in experiment [1] and -12.5% (inactive) in experiment [2]. The viability increase in experiment [3] is -3.67% (inactive). For the same compound, the viability in experiment [4] is 85.4% (inactive); in experiment [5] it was 91.9% (inactive). The inhibition in experiment [6] was 1.32% (inactive). The RAM network inhibition in experiment [7] was 2.85% (inactive).
Consider `O=C(Nc1ccccc1OC(=O)N1CCCCC1)N1CCCCC1`, for which the growth inhibition in experiment [1] was -8.28% (inactive); in experiment [2], -4.06% (inactive). In addition, the viability increase in experiment [3] is -2.07% (inactive). Further, the viability in experiment [4] is 97.4% (inactive); in experiment [5], 100% (inactive). Moreover, the inhibition in experiment [6] was 0.8% (inactive). In experiment [7], the RAM network inhibition was 3.27% (inactive).
For `CCCCP(=O)(O)c1ccccc1`, the growth inhibition in experiment [1] is -5.46% (inactive); in experiment [2], -11.7% (inactive). For the same compound, in experiment [3], the viability increase was -0.51% (inactive). The viability in experiment [4] is 101% (inactive); in experiment [5], 95.4% (inactive). Also, the inhibition in experiment [6] was 1.03% (inactive). Moreover, the RAM network inhibition in experiment [7] is 3.03% (inactive).
On to `Cc1ccc2occ(CN3CC4CC(C3)c3cccc(=O)n3C4)c(=O)c2c1` (stereo unspecified), for which the growth inhibition in experiment [1] was -16.2% (inactive); in experiment [2] it was -17.7% (inactive). In addition, the viability increase in experiment [3] was -2.72% (inactive). In addition, the viability was 98.5% (inactive) in experiment [4] and 90.8% (inactive) in experiment [5]. Also, in experiment [6], the inhibition is 1.96% (inactive). The RAM network inhibition in experiment [7] is 1.61% (inactive).
For the compound `COC(=O)C(O)(c1ccc(N(C)S(=O)(=O)c2ccccc2)cc1)C(F)(F)F` (stereo unspecified), the growth inhibition in experiment [1] is -3.52% (inactive); in experiment [2], 2.86% (inactive). Moreover, in experiment [3], the viability increase was 1.65% (inactive). The viability was 98.8% (inactive) in experiment [4] and 108% (inactive) in experiment [5]. For the same compound, in experiment [6], the inhibition was 1.2% (inactive). The RAM network inhibition in experiment [7] is 0.9% (inactive).
Take `CC(C)(C)C1CCc2onc(C(=O)Nc3cnn(Cc4ccc(F)cc4)c3)c2C1` (stereo unspecified): the IC50 in experiment [8] (measured here: coupling enzymes IC50 repeat trials) and in experiment [8] (measured here: coupling enzymes counter-screen IC50) was greater than 100 µM each time.

The values are drawn from PubChem BioAssay.
